Experimental data published in ChEMBL document CHEMBL2321793, “Discovery of a novel broad-spectrum antifungal agent derived from albaconazole” (ACS Med Chem Lett, 2013).
≈ marks a conversion by molar mass, not a printed value.

Experiments:
Candida albicans [1] = test: Antifungal activity against fluconazole-resistant Candida albicans DSY735 after 24 hrs by spectrofluorometric analysis; type: functional; settings: DSY735, 24 h
Candida albicans [2] = test: Antifungal activity against fluconazole-susceptible Candida albicans CAAL93 after 24 hrs by spectrofluorometric analysis; type: functional; settings: CAAL93, 24 h
Pichia kudriavzevii [3] = test: Antifungal activity against Candida krusei CAKR8 after 24 hrs by spectrofluorometric analysis; type: functional; settings: CAKR8, 24 h
Aspergillus fumigatus [4] = test: Antifungal activity against Aspergillus fumigatus ASFU7 after 48 hrs by M38 method; type: functional; settings: ASFU7, 48 h
Nakaseomyces glabratus = test: Antifungal activity against Candida glabrata CAGL2 after 24 hrs by spectrofluorometric analysis; type: functional; settings: CAGL2, 24 h
Candida parapsilosis [5] = test: Antifungal activity against acquired-resistant Candida parapsilosis CAPA2 after 24 hrs by spectrofluorometric analysis; type: functional; settings: Lodderomyces parapsilosis, CAPA2, 24 h
Candida albicans [6] = test: Antifungal activity against fluconazole-resistant Candida albicans DSY292 after 24 hrs by spectrofluorometric analysis; type: functional; settings: DSY292, 24 h
Pichia kudriavzevii [7] = test: Antifungal activity against Candida krusei CAKR7 after 24 hrs by spectrofluorometric analysis; type: functional; settings: CAKR7, 24 h
Candida parapsilosis [8] = test: Antifungal activity against acquired-resistant Candida parapsilosis CAPA1 after 24 hrs by spectrofluorometric analysis; type: functional; settings: Lodderomyces parapsilosis, CAPA1, 24 h
Candida albicans [9] = test: Antifungal activity against fluconazole-susceptible Candida albicans CAAL97 after 24 hrs by spectrofluorometric analysis; type: functional; settings: CAAL97, 24 h
Rhizomucor miehei = test: Antifungal activity against Rhizomucor miehei RHMI1 after 48 hrs by broth microdilution test
[10] = molecular target: T1, Lanosterol 14-alpha demethylase (Candida albicans (strain SC5314 / ATCC MYA-2876) (Yeast), UniProt P10613); test: Inhibition of CYP51 in fluconazole-susceptible Candida albicans CAAL93 assessed as zymosterol level at 4.5 ng/mL after 2 hrs; design: scale not given: the % may be the effect or the level left
[11] = molecular target: T1, Lanosterol 14-alpha demethylase; test: Inhibition of CYP51 in fluconazole-susceptible Candida albicans CAAL93 assessed as ergosterol level at 22 ng/mL after 2 hrs; design: scale not given: the % may be the effect or the level left
[12] = molecular target: T1, Lanosterol 14-alpha demethylase; test: Inhibition of CYP51 in fluconazole-susceptible Candida albicans CAAL93 assessed as 14-methyfecosterol level at 22 ng/mL after 2 hrs; design: scale not given: the % may be the effect or the level left
[13] = molecular target: T1, Lanosterol 14-alpha demethylase; test: Inhibition of CYP51 in fluconazole-susceptible Candida albicans CAAL93 assessed as 14-methylepisterol level at 4.5 ng/mL after 2 hrs; design: scale not given: the % may be the effect or the level left
Aspergillus fumigatus [14] = test: Antifungal activity against Aspergillus fumigatus ASFU23 after 48 hrs by M38 method; type: functional; settings: ASFU23, 48 h
[15] = molecular target: T1, Lanosterol 14-alpha demethylase; test: Inhibition of CYP51 in fluconazole-susceptible Candida albicans CAAL93 assessed as eburicol level at 22 ng/mL after 2 hrs; design: scale not given: the % may be the effect or the level left
[16] = molecular target: T1, Lanosterol 14-alpha demethylase; test: Inhibition of CYP51 in fluconazole-susceptible Candida albicans CAAL93 assessed as 14-methylepisterol level at 22 ng/mL after 2 hrs; design: scale not given: the % may be the effect or the level left
[17] = molecular target: T1, Lanosterol 14-alpha demethylase; test: Inhibition of CYP51 in fluconazole-susceptible Candida albicans CAAL93 assessed as ergosterol level after 2 hrs
Aspergillus fumigatus [18] = test: Antifungal activity against Aspergillus fumigatus ASFU20 after 48 hrs by M38 method; type: functional; settings: ASFU20, 48 h
Aspergillus fumigatus [19] = test: Antifungal activity against Aspergillus fumigatus ASFU19 after 48 hrs by M38 method; type: functional; settings: ASFU19, 48 h
[20] = molecular target: T1, Lanosterol 14-alpha demethylase; test: Inhibition of CYP51 in fluconazole-susceptible Candida albicans CAAL93 assessed as lanosterol level at 4.5 ng/mL after 2 hrs; design: scale not given: the % may be the effect or the level left
[21] = molecular target: T1, Lanosterol 14-alpha demethylase; test: Inhibition of CYP51 in fluconazole-susceptible Candida albicans CAAL93 assessed as 14-methyfecosterol level at 4.5 ng/mL after 2 hrs; design: scale not given: the % may be the effect or the level left
[22] = Antifungal activity against Scedosporium sp. SCSP1 after 48 hrs by broth microdilution test; type: functional
Candida albicans [23] = test: Antifungal activity against fluconazole-susceptible Candida albicans CAAL93 infected in Swiss mouse assessed as host survival at 15 mg/kg, po qd for 5 days measured after 13 days; type: functional
Method in brief: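 Transiently neutropenic Swiss mice were infected intravenously with C. albicans CAAL93 blastoconidia. Oral dosing began 1 h post-infection at 15 mg/kg body weight, in 5% DMSO, once daily for 5 consecutive days. Controls received 100 μL 0.9% saline with 5% DMSO. The read-out was survival rate on day 13 after infection, compared by log-rank test.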

[24] = molecular target: T1, Lanosterol 14-alpha demethylase; test: Inhibition of CYP51 in fluconazole-susceptible Candida albicans CAAL93 assessed as lanosterol level at 22 ng/mL after 2 hrs; design: scale not given: the % may be the effect or the level left
[25] = molecular target: T1, Lanosterol 14-alpha demethylase; test: Inhibition of CYP51 in fluconazole-susceptible Candida albicans CAAL93 assessed as episterol level at 4.5 ng/mL after 2 hrs; design: scale not given: the % may be the effect or the level left
[26] = molecular target: T1, Lanosterol 14-alpha demethylase; test: Inhibition of CYP51 in fluconazole-susceptible Candida albicans CAAL93 assessed as 14-methyl-3,6-diol level at 22 ng/mL after 2 hrs; design: scale not given: the % may be the effect or the level left
[27] = molecular target: T1, Lanosterol 14-alpha demethylase; test: Inhibition of CYP51 in fluconazole-susceptible Candida albicans CAAL93 assessed as eburicol level at 4.5 ng/mL after 2 hrs; design: scale not given: the % may be the effect or the level left
Aspergillus fumigatus [28] = test: Antifungal activity against Aspergillus fumigatus ASFU17 after 48 hrs by M38 method; type: functional; settings: ASFU17, 48 h
Aspergillus fumigatus [29] = test: Antifungal activity against Aspergillus fumigatus ASFU13 after 48 hrs by M38 method; type: functional; settings: ASFU13, 48 h
[30] = Antifungal activity against Rhizomucor pusillus RHPU1 after 48 hrs by broth microdilution test; type: functional
[31] = molecular target: T1, Lanosterol 14-alpha demethylase; test: Inhibition of CYP51 in fluconazole-susceptible Candida albicans CAAL93 assessed as ergosterol level at 4.5 ng/mL after 2 hrs; design: scale not given: the % may be the effect or the level left

T1 sequence (P10613 whole entry): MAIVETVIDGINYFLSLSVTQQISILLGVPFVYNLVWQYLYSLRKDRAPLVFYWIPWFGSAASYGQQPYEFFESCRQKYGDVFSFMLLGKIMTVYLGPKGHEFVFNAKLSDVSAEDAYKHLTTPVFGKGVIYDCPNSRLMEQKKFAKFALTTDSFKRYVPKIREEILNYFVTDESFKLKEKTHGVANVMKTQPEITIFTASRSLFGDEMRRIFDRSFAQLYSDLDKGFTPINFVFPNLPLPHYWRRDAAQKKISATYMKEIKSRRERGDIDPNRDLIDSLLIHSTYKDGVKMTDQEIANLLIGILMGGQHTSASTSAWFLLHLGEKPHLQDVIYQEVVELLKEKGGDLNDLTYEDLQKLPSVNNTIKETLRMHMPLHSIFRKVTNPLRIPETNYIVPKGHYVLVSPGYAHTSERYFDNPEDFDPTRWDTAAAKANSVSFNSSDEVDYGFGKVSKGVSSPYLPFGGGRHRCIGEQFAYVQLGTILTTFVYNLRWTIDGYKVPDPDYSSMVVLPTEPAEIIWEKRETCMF

C[C@@H](n1cnc2ccc3ncsc3c2c1=O)[C@](O)(Cn1cncn1)c1ccc(F)cc1F
MIC (Candida albicans [1]): 1.43 µg/mL (≈ 3.15 µM)
MIC (Candida albicans [2]): 0.003 µg/mL (≈ 0.0066 µM)
MIC (Pichia kudriavzevii [3]): 2.5 µg/mL (≈ 5.5 µM)
MIC (Aspergillus fumigatus [4]): > 43 µg/mL
MIC (Nakaseomyces glabratus): 0.095 µg/mL (≈ 0.209 µM)
MIC (Candida parapsilosis [5]): < 0.001 µg/mL
MIC (Candida albicans [6]): 5 µg/mL (≈ 11 µM)
MIC (Pichia kudriavzevii [7]): 5 µg/mL (≈ 11 µM)
MIC (Candida parapsilosis [8]): 0.006 µg/mL (≈ 0.0132 µM)
MIC (Candida albicans [9]): < 0.001 µg/mL

C[C@@H](n1cnc2cc3scnc3cc2c1=O)[C@](O)(Cn1cncn1)c1ccc(F)cc1F
MIC (Rhizomucor miehei): 2 µg/mL (≈ 4.4 µM)
MIC (Candida albicans [1]): 0.118 µg/mL (≈ 0.26 µM)
Activity [10]: 2%
MIC (Candida albicans [2]): 0.011 µg/mL (≈ 0.0242 µM)
Activity [11]: 5.4%
Activity [12]: 11.4%
Activity [13]: 5.9%
MIC (Pichia kudriavzevii [3]): < 0.005 µg/mL
MIC (Aspergillus fumigatus [14]): 0.27 µg/mL (≈ 0.594 µM)
Activity [15]: 20.4%
Activity [16]: 15.7%
inhibition (INH) [17]: Dose-dependent effect
MIC (Aspergillus fumigatus [4]): 0.28 µg/mL (≈ 0.616 µM)
MIC (Aspergillus fumigatus [18]): 4.5 µg/mL (≈ 9.9 µM)
MIC (Nakaseomyces glabratus): 0.068 µg/mL (≈ 0.15 µM)
MIC (Aspergillus fumigatus [19]): 2.1 µg/mL (≈ 4.62 µM)
MIC (Candida parapsilosis [5]): 0.127 µg/mL (≈ 0.279 µM)
Activity [20]: 29.9%
Activity [21]: 3.8%
MIC [22]: 1 µg/mL (≈ 2.2 µM)
survival at 15 mg/kg (Candida albicans [23]): 75%
Activity [24]: 41.6%
MIC (Candida albicans [6]): 0.94 µg/mL (≈ 2.07 µM)
Activity [25]: 2.9%
Activity [26]: 5.4%
Activity [27]: 4.4%
MIC (Pichia kudriavzevii [7]): 0.182 µg/mL (≈ 0.4 µM)
MIC (Aspergillus fumigatus [28]): 2.2 µg/mL (≈ 4.84 µM)
MIC (Aspergillus fumigatus [29]): 3.1 µg/mL (≈ 6.82 µM)
MIC [30]: 1 µg/mL (≈ 2.2 µM)
MIC (Candida parapsilosis [8]): 0.013 µg/mL (≈ 0.0286 µM)
Activity [31]: 51.1%
MIC (Candida albicans [9]): < 0.001 µg/mL

C[C@@H](n1cnc2cc(Cl)ccc2c1=O)[C@](O)(Cn1cncn1)c1ccc(F)cc1F [ALBACONAZOLE]
MIC (Rhizomucor miehei): 1 µg/mL (≈ 2.32 µM)
MIC (Candida albicans [1]): 0.063 µg/mL (≈ 0.146 µM)
MIC (Candida albicans [2]): 0.003 µg/mL (≈ 0.00695 µM)
MIC (Pichia kudriavzevii [3]): 0.005 µg/mL (≈ 0.0116 µM)
MIC (Aspergillus fumigatus [14]): 0.22 µg/mL (≈ 0.509 µM)
MIC (Aspergillus fumigatus [4]): 0.23 µg/mL (≈ 0.533 µM)
MIC (Aspergillus fumigatus [18]): 1.2 µg/mL (≈ 2.78 µM)
MIC (Nakaseomyces glabratus): 0.065 µg/mL (≈ 0.151 µM)
MIC (Aspergillus fumigatus [19]): 2 µg/mL (≈ 4.63 µM)
MIC (Candida parapsilosis [5]): 0.011 µg/mL (≈ 0.0255 µM)
MIC [22]: 0.5 µg/mL (≈ 1.16 µM)
MIC (Candida albicans [6]): < 0.043 µg/mL
MIC (Pichia kudriavzevii [7]): 0.022 µg/mL (≈ 0.0509 µM)
MIC (Aspergillus fumigatus [28]): 2.1 µg/mL (≈ 4.86 µM)
MIC (Aspergillus fumigatus [29]): 1.1 µg/mL (≈ 2.55 µM)
MIC [30]: 0.5 µg/mL (≈ 1.16 µM)
MIC (Candida parapsilosis [8]): 0.018 µg/mL (≈ 0.0417 µM)
MIC (Candida albicans [9]): < 0.001 µg/mL

OC(Cn1cncn1)(Cn1cncn1)c1ccc(F)cc1F [FLUCONAZOLE]
MIC (Candida albicans [1]): 11 µg/mL (≈ 35.9 µM)
MIC (Candida albicans [2]): 0.062 µg/mL (≈ 0.202 µM)
MIC (Pichia kudriavzevii [3]): 12.9 µg/mL (≈ 42.1 µM)
MIC (Nakaseomyces glabratus): 7.7 µg/mL (≈ 25.1 µM)
MIC (Candida parapsilosis [5]): > 30 µg/mL
MIC (Candida albicans [6]): 21 µg/mL (≈ 68.6 µM)
MIC (Pichia kudriavzevii [7]): > 30 µg/mL
MIC (Candida parapsilosis [8]): > 30 µg/mL
MIC (Candida albicans [9]): 0.018 µg/mL (≈ 0.0588 µM)

CCC(C)n1ncn(-c2ccc(N3CCN(c4ccc(OCC5COC(Cn6cncn6)(c6ccc(Cl)cc6Cl)O5)cc4)CC3)cc2)c1=O (centres undefined) [ITRACONAZOLE]
MIC (Aspergillus fumigatus [14]): > 71 µg/mL
MIC (Aspergillus fumigatus [4]): 0.42 µg/mL (≈ 0.595 µM)
MIC (Aspergillus fumigatus [18]): > 71 µg/mL
MIC (Aspergillus fumigatus [19]): > 71 µg/mL
MIC (Aspergillus fumigatus [28]): > 71 µg/mL
MIC (Aspergillus fumigatus [29]): > 71 µg/mL

C[C@@H](c1ncncc1F)[C@](O)(Cn1cncn1)c1ccc(F)cc1F [VORICONAZOLE]
MIC (Rhizomucor miehei): 8 µg/mL (≈ 22.9 µM)
MIC (Candida albicans [1]): 0.101 µg/mL (≈ 0.289 µM)
MIC (Candida albicans [2]): 0.005 µg/mL (≈ 0.0143 µM)
MIC (Pichia kudriavzevii [3]): < 0.003 µg/mL
MIC (Aspergillus fumigatus [14]): 0.18 µg/mL (≈ 0.515 µM)
MIC (Aspergillus fumigatus [4]): 0.15 µg/mL (≈ 0.429 µM)
MIC (Aspergillus fumigatus [18]): < 0.35 µg/mL
MIC (Nakaseomyces glabratus): 0.061 µg/mL (≈ 0.175 µM)
MIC (Aspergillus fumigatus [19]): 3 µg/mL (≈ 8.59 µM)
MIC (Candida parapsilosis [5]): 0.905 µg/mL (≈ 2.59 µM)
MIC [22]: 0.125 µg/mL (≈ 0.358 µM)
MIC (Candida albicans [6]): 1.1 µg/mL (≈ 3.15 µM)
MIC (Pichia kudriavzevii [7]): 0.549 µg/mL (≈ 1.57 µM)
MIC (Aspergillus fumigatus [28]): 0.25 µg/mL (≈ 0.716 µM)
MIC (Aspergillus fumigatus [29]): < 0.35 µg/mL
MIC [30]: 2 µg/mL (≈ 5.73 µM)
MIC (Candida parapsilosis [8]): 0.925 µg/mL (≈ 2.65 µM)
MIC (Candida albicans [9]): < 0.003 µg/mL
